ChEMBL document CHEMBL3414433, “Discovery and profiling of a selective and efficacious Syk inhibitor” (J Med Chem, 2015)

How the values were obtained:
[1] = Cytotoxicity against C57BL/6 mouse bone marrow cells assessed as growth inhibition preincubated for 4 days followed by [3H]-thymidine addition measured after 5 hrs by betaplate counting analysis; assay type: cell-based, Bone marrow cell
[2] = biological target: T1, Tyrosine-protein kinase SYK (Homo sapiens, UniProt P43405); assay: Inhibition of Syk in anti-igM stimulated human Ramos B cells assessed as phospho-BLNK level preincubated for 30 mins followed by anti-IgM stimulation measured after 15 mins by flow cytometric analysis; assay type: cell-based
[3] = biological target: T1, Tyrosine-protein kinase SYK; assay: Inhibition of Syk in anti-CD32 stimulated CD14+ human monocytes assessed as phospho-SLP76 level preincubated for 30 mins followed by anti-CD32 stimulation measured after 5 mins by flow cytometric analysis
[4] = biological target: Voltage-gated inwardly rectifying potassium channel KCNH2 (Homo sapiens, UniProt Q12809); assay: Inhibition of human ERG expressed in CHO cells by automated Qpatch clamp assay; assay type: cell-based
[5] = Clearance in Sprague-Dawley rat at 1 mg/kg, iv and 3 mg/kg, po administered as cassette dosing; assay type: ADME, organism-based; settings: in vivo
How it was run: (§1)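 Rat PK: i.v. 1 mg/kg in NMP/PEG200 (3:7); p.o. 3 mg/kg in CMC/water/Tween (0.5:99:0.5). Exposure values dose normalized.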

[6] = Volume of distribution at steady state in Sprague-Dawley rat at 1 mg/kg, iv and 3 mg/kg, po administered as cassette dosing; assay type: ADME, organism-based; settings: in vivo, read-out: Vdss
How it was run: (§2)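 Rats were dosed i.v. at 1 mg/kg in NMP/PEG200 (3:7) and p.o. at 3 mg/kg in CMC/water/Tween (0.5:99:0.5). PK parameters were derived from blood concentration–time curves for both routes.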

[7] = Mean residence time in Sprague-Dawley rat at 1 mg/kg, iv and 3 mg/kg, po administered as cassette dosing; assay type: ADME, organism-based; settings: in vivo; how it was run: as §2
Rattus norvegicus [8] = assay: Dose normalized AUC in Sprague-Dawley rat at 1 mg/kg, iv administered as cassette dosing; assay type: ADME, organism-based; parameters: dose 1 mg/kg, route intravenous; settings: in vivo; how it was run: as §1
Rattus norvegicus [9] = assay: Dose normalized AUC in Sprague-Dawley rat at 3 mg/kg, po administered as cassette dosing; assay type: ADME, organism-based; parameters: dose 3 mg/kg, route oral; settings: in vivo; how it was run: as §1
[10] = Oral bioavailability in Sprague-Dawley rat at 3 mg/kg administered as cassette dosing; assay type: ADME, organism-based; settings: in vivo; how it was run: as §2
Rattus norvegicus [11] = assay: Dose normalized Cmax in Sprague-Dawley rat at 1 mg/kg, iv and 3 mg/kg, po administered as cassette dosing; assay type: ADME, organism-based; settings: in vivo; how it was run: as §1
Hepatocyte [12] = assay: Metabolic stability in human hepatocytes assessed as compound remaining; assay type: ADME, cell-based
Hepatocyte [13] = assay: Metabolic stability in rat hepatocytes assessed as compound remaining; assay type: ADME, cell-based
[14] = Metabolic stability in dog hepatocytes assessed as compound remaining; assay type: ADME, cell-based, Canis lupus familiaris, Hepatocyte
[15] = Metabolic stability in monkey hepatocytes assessed as compound remaining; assay type: ADME, cell-based, Macaca mulatta, Hepatocyte; settings: rhesus monkey
[16] = biological target: T1, Tyrosine-protein kinase SYK
[17] = Metabolic stability in monkey liver assessed as formation of 2-(7-(3-((1R,2S)-2-aminocyclohexylamino)-6-carbamoyl-1,2,4-triazin-5-ylamino)-3-oxo-3H-indol-2-ylamino)-3-mercaptopropanoic acid at 10 to 20 uM after 8 to 18 hrs; assay type: ADME, tissue-based, Macaca mulatta; settings: rhesus monkey
How it was run: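 Freshly excised monkey liver was cut into 230 μm slices from 8 mm cores. Four slices per vessel were preincubated 1 h at 37 °C in Williams medium E with 10% FBS, glucose, insulin, hydrocortisone, methionine, gentamycin and amphotericin B, under 75% O2/5% CO2/20% N2 with rotation. Compound was added at 10 or 20 μM (from 2 mM DMSO stock) for 8 or 18 h, then quenched with cold acetonitrile.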

hERG (KCNH2) [18] = biological target: T2, hERG (KCNH2) (Homo sapiens, UniProt Q12809); assay: Inhibition of human ERG at 10 uM by manual patch clamp assay relative to control
hERG (KCNH2) [19] = biological target: T2, hERG (KCNH2); assay: Inhibition of human ERG at 3 uM by manual patch clamp assay relative to control
[20] = Mus musculus, C57BL/6, Bone marrow cell

Chain of Voltage-gated inwardly rectifying potassium channel KCNH2 (Q12809 whole entry): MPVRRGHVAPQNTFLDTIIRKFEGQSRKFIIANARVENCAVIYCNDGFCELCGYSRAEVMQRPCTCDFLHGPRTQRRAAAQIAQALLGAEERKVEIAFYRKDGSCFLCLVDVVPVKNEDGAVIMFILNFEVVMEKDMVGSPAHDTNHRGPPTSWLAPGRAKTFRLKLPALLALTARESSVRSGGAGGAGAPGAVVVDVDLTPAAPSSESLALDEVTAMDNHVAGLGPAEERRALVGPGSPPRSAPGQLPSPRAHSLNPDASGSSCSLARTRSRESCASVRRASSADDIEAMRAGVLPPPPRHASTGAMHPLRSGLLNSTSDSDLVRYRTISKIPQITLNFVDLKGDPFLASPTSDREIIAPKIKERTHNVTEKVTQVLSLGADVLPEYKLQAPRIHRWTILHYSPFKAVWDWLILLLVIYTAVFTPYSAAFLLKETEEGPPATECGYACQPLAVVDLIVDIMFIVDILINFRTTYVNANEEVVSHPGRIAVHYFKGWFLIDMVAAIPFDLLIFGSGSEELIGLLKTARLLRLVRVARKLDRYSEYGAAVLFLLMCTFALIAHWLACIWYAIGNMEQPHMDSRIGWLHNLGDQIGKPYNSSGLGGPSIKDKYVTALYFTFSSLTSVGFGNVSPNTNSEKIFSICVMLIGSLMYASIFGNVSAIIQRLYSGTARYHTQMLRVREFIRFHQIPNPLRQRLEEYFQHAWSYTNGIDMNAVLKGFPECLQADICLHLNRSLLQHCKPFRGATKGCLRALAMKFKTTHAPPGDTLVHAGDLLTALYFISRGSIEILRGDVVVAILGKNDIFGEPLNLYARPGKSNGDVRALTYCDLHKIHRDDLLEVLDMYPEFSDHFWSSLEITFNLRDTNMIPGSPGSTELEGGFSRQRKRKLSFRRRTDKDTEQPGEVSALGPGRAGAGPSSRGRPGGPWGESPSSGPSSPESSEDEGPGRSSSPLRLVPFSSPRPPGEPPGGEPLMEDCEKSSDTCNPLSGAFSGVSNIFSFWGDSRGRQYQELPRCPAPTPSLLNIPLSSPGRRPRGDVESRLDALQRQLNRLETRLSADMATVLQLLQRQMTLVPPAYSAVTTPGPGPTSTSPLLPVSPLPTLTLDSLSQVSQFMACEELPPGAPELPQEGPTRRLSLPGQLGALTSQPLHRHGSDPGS
T2 sequence (Q12809 whole entry): as above

Structure (SMILES) | IC50 [1, 20] [nM] | IC50 [2] [nM] | IC50 [3] [nM] | IC50 [4] [nM] | IC50 [16] [nM] | also measured
NC(=O)c1nnc(N[C@@H]2CCCC[C@@H]2N)nc1Nc1cccc2[nH]ccc12 | 5270 | 14 | 177 | 3700 |  | clearance [5]: 83 mL/min/kg; Vd [6]: 10.3 L/kg; MRT [7]: 2.1 h; AUC/dose (Rattus norvegicus [8]): 522 nM·h; AUC/dose (Rattus norvegicus [9]): 19 nM·h; bioavailability [10]: 4%; Cmax/dose (Rattus norvegicus [11]): 4 nM
NC(=O)c1cnc(N[C@@H]2CCCC[C@@H]2NC(=O)OCc2ccccc2)nc1Nc1cccc2cc[nH]c12 |  |  |  |  |  | Stability (Hepatocyte [12]): 2.1%; Stability (Hepatocyte [13]): 2.6%; Stability [14]: 8.4%; Stability [15]: 13%
NC(=O)c1ccc(N[C@@H]2CCCC[C@@H]2N)nc1Nc1cccc2cc[nH]c12 | > 10000 | 438 |  | > 30000 | 165 | 
NC(=O)c1cnc(N[C@@H]2CCCC[C@@H]2N)nc1Nc1cccc2cc[nH]c12 | > 10000 | 170 | 782 | > 30000 | 94 | 
NC(=O)c1ccc(N[C@@H]2CCCC[C@@H]2N)nc1Nc1cccc(-n2nccn2)c1 | 2600 | 445 |  |  | 19 | 
NC(=O)c1ncc(N[C@@H]2CCCC[C@@H]2N)nc1Nc1cccc(-n2nccn2)c1 | 2110 | 69 | 1790 | 10000 | 1 | 
NC(=O)c1nnc(N[C@@H]2CCCC[C@@H]2N)nc1Nc1cccc2c1N=C(NC(CS)C(=O)O)C2=O (stereo partly drawn) |  |  |  |  |  | Drug metabolism [17]: 0.9 µg
NC(=O)c1cnc(N[C@@H]2CCCC[C@@H]2N)nc1Nc1cccc(-n2nccn2)c1 | 5850 |  |  |  |  | 
N[C@H]1CCCC[C@H]1Nc1cc2nc[nH]c(=O)c2c(Nc2cccc(-n3nccn3)c2)n1 | 249 |  |  |  |  | 
N[C@H]1COCC[C@H]1Nc1cc2cc[nH]c(=O)c2c(Nc2cccc3cc[nH]c23)n1 | 3520 |  |  |  |  | 
c1cn2cc(-c3ccc4cn[nH]c4c3)nc(Nc3ccc(N4CCOCC4)cc3)c2n1 [ENTOSPLETINIB] |  |  |  |  |  | IC50 ([1]; bone marrow cell): 582 nM
NC(=O)c1nnc(N[C@@H]2CCCC[C@@H]2N)nc1Nc1cccc(-n2nccn2)c1 | 811 |  |  | 3700 |  | 
NC(=O)c1ncc(N[C@@H]2CCCC[C@@H]2N)nc1Nc1cccc2cc[nH]c12 | 5270 | 30 | 302 | 8100 | 5 | inhibition at 10 µM (hERG (KCNH2) [18]): 50%; inhibition at 3 µM (hERG (KCNH2) [19]): 13%; clearance [5]: 28 mL/min/kg; Vd [6]: 12.3 L/kg; MRT [7]: 7.2 h; AUC/dose (Rattus norvegicus [8]): 1610 nM·h; AUC/dose (Rattus norvegicus [9]): 1523 nM·h; bioavailability [10]: 95%; Cmax/dose (Rattus norvegicus [11]): 108 nM
